In ChEMBL document CHEMBL1671838, “Discovery of MK-1220: A Macrocyclic Inhibitor of Hepatitis C Virus NS3/4A Protease with Improved Preclinical Plasma Exposure” (ACS Med Chem Lett, 2011):
Each block holds one compound with its values, some of them ahead of it.

What was measured:
Hepatitis C virus [1] = assay: Antiviral activity against HCV1b con1 infected in human HuH7 cells assessed as inhibition of viral replication after 24 hrs in presence of 10% fetal bovine serum; assay type: functional, organism-based, Hepacivirus hominis; conditions: Con1, Huh-7, 24 h
In short: (§1)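 Cell-based HCV replicon assay giving IC50. Genotype 1b replicon run with 10% fetal bovine serum or with 50% normal human serum. Genotype 2a replicon run with 10% FBS.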

Hepatitis C virus [2] = assay: Antiviral activity against HCV1b con1 infected in human HuH7 cells assessed as inhibition of viral replication after 24 hrs in presence of 50% normal human serum; assay type: functional, organism-based, Hepacivirus hominis; conditions: Con1, Huh-7, 24 h; in short: as §1
[3] = Inhibition of HCV NS3/4A protease expressed Escherichia coli after 1 hr by time-resolved fluorescence assay; set-up: species or system Hepacivirus hominis
In short: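 Binding assay against genotype 1b HCV NS3/4A protease, read by time-resolved fluorescence; potency expressed as Ki.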

[4] = Drug level in Sprague-Dawley rat liver at 5 mg/kg, po after 4 hrs; assay type: ADME, organism-based; set-up: dose 5 mg/kg, route oral; conditions: read-out: Drug uptake
In short: (§2)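 Rat PK screen: 5 mg/kg given orally in PEG400, n = 2; plasma AUC calculated from a 4 h experiment, and liver concentration measured at 4 h after dosing.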

[5] = AUC in Sprague-Dawley rat plasma at 5 mg/kg, po after 4 hrs; assay type: ADME, organism-based; set-up: time < 4 hr, dose 5 mg/kg, route oral; in short: as §2
[6] = Clearance in Sprague-Dawley rat at 2 mg/kg, iv; assay type: ADME, organism-based; set-up: dose 2 mg/kg, route intravenous; conditions: in vivo
In short: (§3)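 IV PK: 2 mg/kg dosed intravenously in DMSO to rat (n = 4) and dog (n = 2).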

[7] = Half life in Sprague-Dawley rat at 2 mg/kg, iv; assay type: ADME, organism-based; set-up: dose 2 mg/kg, route intravenous; conditions: in vivo; in short: as §3
[8] = Bioavailability in Sprague-Dawley rat at 2 mg/kg, iv and 5 mg/kg, po; assay type: ADME, organism-based; conditions: in vivo
In short: (§4)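 Bioavailability derived from IV dosing at 2 mg/kg in DMSO (rat n = 4, dog n = 2) and PO dosing at 5 mg/kg in 10% Tween (rat n = 3, dog n = 2).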

[9] = Cmax in Sprague-Dawley rat at 5 mg/kg, po; assay type: ADME, organism-based; set-up: dose 5 mg/kg, route oral; conditions: in vivo
In short: (§5)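 Oral PK study: 5 mg/kg PO in 10% Tween. Rat n = 3, dog n = 2. Plasma exposure was measured in both species, and dog liver levels were measured at 2 h and 26 h after dosing.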

[10] = AUC in Sprague-Dawley rat at 5 mg/kg, po; assay type: ADME, organism-based; set-up: dose 5 mg/kg, route oral; conditions: plasma; in short: as §5
[11] = Drug level in Sprague-Dawley rat liver at 5 mg/kg, po after 24 hrs; assay type: ADME, organism-based; set-up: dose 5 mg/kg, route oral; conditions: read-out: Drug uptake
In short: (§6)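 Single oral dose of 5 mg/kg in 10% Tween vehicle; n = 3 for rat and n = 2 for dog. Liver drug concentration was measured at 24 h in rat and at 26 h in dog.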

[12] = Clearance in Beagle dog at 2 mg/kg, iv; assay type: ADME, organism-based, Canis lupus familiaris; set-up: dose 2 mg/kg, route intravenous; conditions: in vivo; in short: as §3
[13] = Half life in Beagle dog at 2 mg/kg, iv; assay type: ADME, organism-based, Canis lupus familiaris; set-up: dose 2 mg/kg, route intravenous; conditions: in vivo; in short: as §3
[14] = Bioavailability in Beagle dog at 2 mg/kg, iv and 5 mg/kg, po; assay type: ADME, organism-based, Canis lupus familiaris; conditions: in vivo; in short: as §4
[15] = Cmax in Beagle dog at 5 mg/kg, po; assay type: ADME, organism-based, Canis lupus familiaris; set-up: dose 5 mg/kg, route oral; conditions: in vivo; in short: as §5
[16] = AUC in Beagle dog at 5 mg/kg, po; assay type: ADME, organism-based, Canis lupus familiaris; set-up: dose 5 mg/kg, route oral; conditions: plasma; in short: as §5
[17] = Drug level in Beagle dog liver at 5 mg/kg, po after 2 hrs; assay type: ADME, organism-based, Canis lupus familiaris; set-up: dose 5 mg/kg, route oral; conditions: read-out: Drug uptake; in short: as §5
[18] = Drug level in Beagle dog liver at 5 mg/kg, po after 26 hrs; assay type: ADME, organism-based, Canis lupus familiaris; set-up: dose 5 mg/kg, route oral; conditions: read-out: Drug uptake; in short: as §6
[19] = Cmax in rhesus monkey at 5 mg/kg, po; assay type: ADME, organism-based, Macaca mulatta; set-up: dose 5 mg/kg, route oral; conditions: in vivo
In short: (§7)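 Rhesus monkey oral PK: 5 mg/kg PO in 10% Tween, n = 2.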

[20] = AUC in rhesus monkey at 5 mg/kg, po; assay type: ADME, organism-based, Macaca mulatta; set-up: dose 5 mg/kg, route oral; conditions: plasma; in short: as §7
[21] = Selectivity ratio Ki for HCV NS3/4A protease to Ki for trypsin
[22] = Selectivity ratio Ki for HCV NS3/4A protease to Ki for chymotrypsin
Hepatitis C virus [23] = assay: Antiviral activity against HCV2a infected in human HuH7 cells assessed as inhibition of viral replication after 24 hrs in presence of 10% fetal bovine serum; assay type: functional, organism-based, Hepacivirus hominis; conditions: genotype 2a, Huh-7, 24 h; in short: as §1
[24] = Clearance in rhesus monkey at 1 mg/kg, iv; conditions: in vivo
[25] = Half life in rhesus monkey at 1 mg/kg, iv; conditions: in vivo
[26] = Bioavailability in rhesus monkey at 1 mg/kg, iv and 5 mg/kg, po; conditions: in vivo

Structure (SMILES): C=C[C@@H]1C[C@]1(NC(=O)[C@@H]1C[C@@H]2CN1C(=O)[C@H](C1CCCC1)NC(=O)OCCCCCc1cc3c(nccc3cc1OC)O2)C(=O)NS(=O)(=O)C1CC1
IC50 (Hepatitis C virus [1]): 2 nM
IC50 (Hepatitis C virus [2]): 80 nM
Ki [3]: 0.03 nM
concentration at 4 h [4]: 8 µM
AUC at 4 h [5]: 18.1 µM·h

Structure (SMILES): C=C[C@@H]1C[C@]1(NC(=O)[C@@H]1C[C@@H]2CN1C(=O)[C@H](C1CCCCC1)NC(=O)OCC(C)(C)CCCc1cc3c(nccc3cc1OC)O2)C(=O)NS(=O)(=O)C1CC1
IC50 (Hepatitis C virus [1]): 4 nM
IC50 (Hepatitis C virus [2]): 11 nM
clearance [6]: 3.4 mL/min/kg
half-life [7]: 5.7 h
bioavailability [8]: 37%
Cmax [9]: 4.4 µM
AUC [10]: 12.1 µM·h
concentration at 24 h [11]: 9.9 µM
clearance [12]: 3.6 mL/min/kg
half-life [13]: 2.5 h
bioavailability [14]: 41%
Cmax [15]: 4 µM
AUC [16]: 12.4 µM·h
concentration at 2 h [17]: 54 µM
concentration at 26 h [18]: 10.3 µM
Cmax [19]: 0.3 µM
AUC [20]: 1.2 µM·h
Ratio Ki [21]: > 50000
Ratio Ki [22]: > 50000
Ki [3]: 0.02 nM
concentration at 4 h [4]: 23 µM
AUC at 4 h [5]: 11.8 µM·h
IC50 (Hepatitis C virus [23]): 5 nM
clearance [24]: 8.3 mL/min/kg
half-life [25]: 1.3 h
bioavailability [26]: 9%

Structure (SMILES): C=C[C@@H]1C[C@]1(NC(=O)[C@@H]1C[C@@H]2CN1C(=O)[C@H](C1CCCCC1)NC(=O)OCCC/C=C/c1ccc3ccnc(c3c1)O2)C(=O)NS(=O)(=O)C1CC1
IC50 (Hepatitis C virus [1]): 2.5 nM
IC50 (Hepatitis C virus [2]): 78 nM
Ki [3]: 0.063 nM
concentration at 4 h [4]: 46.9 µM
AUC at 4 h [5]: 0.67 µM·h

Structure (SMILES): C=C[C@@H]1C[C@]1(NC(=O)[C@@H]1C[C@@H]2CN1C(=O)[C@H](C(C)(C)C)NC(=O)OCCCCCc1cc(OC)c3ccnc(c3c1)O2)C(=O)NS(=O)(=O)C1CC1
IC50 (Hepatitis C virus [1]): 2.7 nM
IC50 (Hepatitis C virus [2]): 35 nM
Ki [3]: 0.04 nM
concentration at 4 h [4]: 33.2 µM
AUC at 4 h [5]: 17.7 µM·h

Structure (SMILES): C=C[C@@H]1C[C@]1(NC(=O)[C@@H]1C[C@@H]2CN1C(=O)[C@H](C(C)(C)C)NC(=O)OCCCCCc1cc3c(nccc3cc1OC)O2)C(=O)NS(=O)(=O)C1CC1
IC50 (Hepatitis C virus [1]): 3 nM
IC50 (Hepatitis C virus [2]): 113 nM
Ki [3]: 0.04 nM
concentration at 4 h [4]: 3 µM
AUC at 4 h [5]: 9.6 µM·h

Structure (SMILES): C=C[C@@H]1C[C@]1(NC(=O)[C@@H]1C[C@@H]2CN1C(=O)[C@H](C1CCCC1)NC(=O)OCCC/C=C/c1ccc3ccnc(c3c1)O2)C(=O)NS(=O)(=O)C1CC1
IC50 (Hepatitis C virus [1]): 2 nM
IC50 (Hepatitis C virus [2]): 40 nM
Ki [3]: 0.1 nM
concentration at 4 h [4]: 9.2 µM
AUC at 4 h [5]: 4.2 µM·h

Structure (SMILES): C=C[C@@H]1C[C@]1(NC(=O)[C@@H]1C[C@@H]2CN1C(=O)[C@H](C(C)(C)C)NC(=O)OCCCCCc1cc(Br)c3ccnc(c3c1)O2)C(=O)NS(=O)(=O)C1CC1
IC50 (Hepatitis C virus [1]): 2 nM
IC50 (Hepatitis C virus [2]): 170 nM
Ki [3]: 0.04 nM
concentration at 4 h [4]: 5.8 µM
AUC at 4 h [5]: 0.28 µM·h

Further compounds by falling IC50 (Hepatitis C virus [1]), results first:

IC50 (Hepatitis C virus [1]): 15 nM
concentration at 4 h [4]: 0.09 µM
AUC at 4 h [5]: 0.8 µM·h
Structure (SMILES): C=C[C@@H]1C[C@]1(NC(=O)[C@@H]1C[C@@H]2CN1C(=O)[C@H](C1CCOCC1)NC(=O)OCCCCCc1ccc3ccnc(c3c1)O2)C(=O)NS(=O)(=O)C1CC1
IC50 (Hepatitis C virus [2]): 34 nM
Ki [3]: 0.07 nM

IC50 (Hepatitis C virus [1]): 6 nM
concentration at 4 h [4]: 15.2 µM
AUC at 4 h [5]: 6.9 µM·h
Structure (SMILES): C=C[C@@H]1C[C@]1(NC(=O)[C@@H]1C[C@@H]2CN1C(=O)[C@H](C(C)(C)C)NC(=O)OCCCCCc1cc(OCC)c3ccnc(c3c1)O2)C(=O)NS(=O)(=O)C1CC1
IC50 (Hepatitis C virus [2]): 500 nM
Ki [3]: 0.37 nM

IC50 (Hepatitis C virus [1]): 3 nM
concentration at 4 h [4]: 13.2 µM
AUC at 4 h [5]: 2.5 µM·h
IC50 (Hepatitis C virus [23]): 6 nM
Structure (SMILES): C=C[C@@H]1C[C@]1(NC(=O)[C@@H]1C[C@@H]2CN1C(=O)[C@H](C1CCCCC1)NC(=O)OCCCCCc1cc(OC)c3ccnc(c3c1)O2)C(=O)NS(=O)(=O)C1CC1
IC50 (Hepatitis C virus [2]): 60 nM
Ki [3]: 0.05 nM

IC50 (Hepatitis C virus [1]): 2.5 nM
concentration at 4 h [4]: 12.5 µM
AUC at 4 h [5]: 2.1 µM·h
Structure (SMILES): C=C[C@@H]1C[C@]1(NC(=O)[C@@H]1C[C@@H]2CN1C(=O)[C@H](C(C)(C)C)NC(=O)OCCCCCc1cc(CC)c3ccnc(c3c1)O2)C(=O)NS(=O)(=O)C1CC1
IC50 (Hepatitis C virus [2]): 90 nM
Ki [3]: 0.14 nM

IC50 (Hepatitis C virus [1]): 2 nM
concentration at 4 h [4]: 16 µM
AUC at 4 h [5]: 0.18 µM·h
IC50 (Hepatitis C virus [23]): 11 nM
Structure (SMILES): C=C[C@@H]1C[C@]1(NC(=O)[C@@H]1C[C@@H]2CN1C(=O)[C@H](C1CCCC1)NC(=O)OCC(C)(C)CCCc1ccc3ccnc(c3c1)O2)C(=O)NS(=O)(=O)C1CC1
IC50 (Hepatitis C virus [2]): 10 nM
Ki [3]: 0.02 nM
